According to ChEMBL document CHEMBL3745596, “Chlorophenoxy aminoalkyl derivatives as histamine H(3)R ligands and antiseizure agents” (Bioorg Med Chem, 2016):
The source made the active and inactive calls.

Assays:
[1] = target: Histamine H3 receptor (Homo sapiens, UniProt Q9Y5N1); test: Displacement of [3H]-Nalpha-methylhistamine from human recombinant histamine H3 receptor expressed in HEK293 cells after 90 mins; type: cell-based
[2] = tested on: Mus musculus; test: Anticonvulsant activity in CF1 albino mouse assessed as protection against maximal electroshock-induced seizure at 3 mg/kg, ip after 0.5 hrs; type: functional, organism-based
Summary of the method: (§1)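 Male CF-1 mice dosed ip as suspension in 0.5% methylcellulose. Corneal electrodes deliver 60 Hz alternating current, 50 mA for […], after a drop of 0.5% tetracaine HCl in 0.9% NaCl per eye. Protection means abolition of hindlimb tonic extension; scored as protected/tested, or ED50 with 95% confidence interval.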

[3] = tested on: Mus musculus; test: Anticonvulsant activity in CF1 albino mouse assessed as protection against maximal electroshock-induced seizure at 10 mg/kg, ip after 0.5 hrs; type: functional, organism-based; summary of the method: as §1
[4] = tested on: Mus musculus; test: Anticonvulsant activity in CF1 albino mouse assessed as protection against maximal electroshock-induced seizure at 30 mg/kg, ip after 0.5 hrs; type: functional, organism-based; summary of the method: as §1
[5] = tested on: Mus musculus; test: Anticonvulsant activity in CF1 albino mouse assessed as protection against maximal electroshock-induced seizure at 30 mg/kg, ip after 4 hrs; type: functional, organism-based; summary of the method: as §1
[6] = tested on: Mus musculus; test: Anticonvulsant activity in CF1 albino mouse assessed as protection against maximal electroshock-induced seizure at 100 mg/kg, ip after 0.5 hrs; type: functional, organism-based; summary of the method: as §1
[7] = tested on: Mus musculus; test: Anticonvulsant activity in CF1 albino mouse assessed as protection against maximal electroshock-induced seizure at 100 mg/kg, ip after 4 hrs; type: functional, organism-based; summary of the method: as §1
[8] = tested on: Mus musculus; test: Anticonvulsant activity in CF1 albino mouse assessed as protection against subcutaneous pentetrazole-induced seizure at 30 mg/kg, ip after 0.5 hrs; type: functional, organism-based
Summary of the method: (§2)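 Male CF-1 mice, ip in 0.5% methylcellulose; pentetrazole at CD97 (85 mg/kg) injected subcutaneously in a loose fold of neck skin. Observed 30 min; absence of even a threshold seizure (single clonic spasm lasting at least 5 s) counted as protection. Scored protected/tested, or ED50.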

[9] = tested on: Mus musculus; test: Anticonvulsant activity in CF1 albino mouse assessed as protection against subcutaneous pentetrazole-induced seizure at 30 mg/kg, ip after 4 hrs; type: functional, organism-based; summary of the method: as §2
[10] = tested on: Mus musculus; test: Anticonvulsant activity in CF1 albino mouse assessed as protection against subcutaneous pentetrazole-induced seizure at 100 mg/kg, ip after 0.5 hrs; type: functional, organism-based; summary of the method: as §2
[11] = tested on: Mus musculus; test: Anticonvulsant activity in CF1 albino mouse assessed as protection against subcutaneous pentetrazole-induced seizure at 100 mg/kg, ip after 4 hrs; type: functional, organism-based; summary of the method: as §2
[12] = tested on: Mus musculus; test: Neurotoxicity in CF1 albino mouse at 3 mg/kg, ip after 0.5 hrs by rotarod test; type: toxicity, organism-based; settings: in vivo
Summary of the method: (§3)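 Rotarod neurotoxicity in male albino CF-1 mice dosed ip with compound suspended in 0.5% methylcellulose. Animal placed on a 1 inch diameter knurled plastic rod rotating at 6 rpm. Neurotoxicity scored when the animal falls off three times within 1 min. Readout is number of animals toxic/number tested at the stated time after dosing. TD50 with 95% confidence interval from the quantitative study.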

[13] = tested on: Mus musculus; test: Neurotoxicity in CF1 albino mouse at 10 mg/kg, ip after 0.5 hrs by rotarod test; type: toxicity, organism-based; settings: in vivo
Summary of the method: (§4)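 Rotarod neurotoxicity in male CF-1 mice dosed ip as 0.5% methylcellulose suspension: mouse placed on 1 inch knurled rod rotating at 6 rpm; toxicity when the animal falls off three times within 1 min, with other signs noted. Scored as toxic/tested at 0.5 h and 4 h.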

[14] = tested on: Mus musculus; test: Neurotoxicity in CF1 albino mouse at 30 mg/kg, ip after 0.5 hrs by rotarod test; type: toxicity, organism-based; settings: in vivo; summary of the method: as §3
[15] = tested on: Mus musculus; test: Neurotoxicity in CF1 albino mouse at 30 mg/kg, ip after 4 hrs by rotarod test; type: toxicity, organism-based; settings: in vivo; summary of the method: as §3
[16] = tested on: Mus musculus; test: Neurotoxicity in CF1 albino mouse at 100 mg/kg, ip after 4 hrs by rotarod test; type: toxicity, organism-based; settings: in vivo; summary of the method: as §3
[17] = tested on: Mus musculus; test: Neurotoxicity in CF1 albino mouse assessed as death at 300 mg/kg, ip after 0.5 hrs by rotarod test; type: toxicity, organism-based; settings: in vivo
Summary of the method: (§5)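 Male albino CF-1 mice dosed ip with compound suspended in 0.5% methylcellulose, then placed on a 1-inch knurled plastic rod turning at 6 rpm. A fall three times within 1 min counted as neurotoxicity. Observations were made at 0.5 h and 4 h after dosing. Result given as animals showing toxicity per animals tested, with the kind of toxicity recorded.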

[18] = tested on: Mus musculus; test: Neurotoxicity in CF1 albino mouse at 300 mg/kg, ip after 4 hrs by rotarod test; type: toxicity, organism-based; settings: in vivo; summary of the method: as §3
[19] = tested on: Mus musculus; test: Neurotoxicity in CF1 albino mouse assessed as unable to grasp rotarod, diarrhea and clonic seizure at 100 mg/kg, ip after 0.5 hrs by rotarod test; type: toxicity, organism-based; settings: in vivo; summary of the method: as §4
[20] = tested on: Rattus norvegicus; test: Anticonvulsant activity in Sprague-Dawley rat assessed as protection against maximal electroshock-induced seizure at 30 mg/kg, po; type: functional
[21] = tested on: Rattus norvegicus; test: Neurotoxicity in Sprague-Dawley rat at 30 mg/kg, po by rotarod test; type: toxicity, organism-based; settings: in vivo
Summary of the method: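 Oral dosing in male Sprague–Dawley rats, compound as a suspension in 0.5% methylcellulose. Rotarod neurotoxicity on a 1 inch knurled rod turning at 6 rpm, with three falls in 1 min scored as toxic. Reported as toxic/tested.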

[22] = tested on: Mus musculus; test: Anticonvulsant activity in ip dosed CF1 albino mouse assessed as protection against maximal electroshock-induced seizure after 0.25 hrs; type: functional; summary of the method: as §1
[23] = tested on: Mus musculus; test: Anticonvulsant activity in ip dosed CF1 albino mouse assessed as protection against subcutaneous pentetrazole-induced seizure after 0.25 hrs; type: functional; summary of the method: as §2
[24] = tested on: Mus musculus; test: Protective index, ratio of TD50 for ip dosed CF1 albino mouse to ED50 for ip dosed CF1 albino mouse assessed as protection against maximal electroshock-induced seizure after 0.25 hrs; type: functional
[25] = tested on: Rattus norvegicus; test: Anticonvulsant activity in Sprague-Dawley rat assessed as protection against pilocarpine-induced convulsive status epilepticus at 65 mg/kg, ip; type: functional, organism-based
Summary of the method: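 Male Sprague Dawley rats (150–180 g) dosed ip, pilocarpine 50 mg/kg ip given; compound dosed immediately at first behavioral Stage 3 seizure or 30 min later. Number protected from Racine Stage 3 or greater seizures recorded.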

[26] = Neuroprotective activity in hippocampal slice (unknown origin) assessed as protection against kainic acid-induced cell death using propidium iodide staining; type: functional; settings: Hippocampus
Summary of the method: (§6)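 Organotypic hippocampal slice cultures exposed to NMDA or kainic acid alone or with compound; propidium iodide in all wells; PI fluorescence intensity of slices, proportional to cell death, compared with excitotoxin-only slices; qualitative.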

[27] = Neuroprotective activity in hippocampal slice (unknown origin) assessed as protection against NMDA-induced cell death using propidium iodide staining; type: functional; settings: Hippocampus; summary of the method: as §6
[28] = tested on: Mus musculus; test: Neurotoxicity in CF1 albino mouse assessed as death and loss of righting reflux at 300 mg/kg, ip after 0.5 hrs by rotarod test; type: toxicity, organism-based; settings: in vivo; summary of the method: as §5
[29] = tested on: Mus musculus; test: Anticonvulsant activity in CF1 albino mouse assessed as protection against 6 Hz-psychomotor-induced seizure at 100 mg/kg, ip after 0.5 to 1 hr; type: functional, organism-based
Summary of the method: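 Male CF-1 mice, ip suspension in 0.5% methylcellulose. Corneal stimulation 0.2 ms monopolar rectangular pulses at 6 Hz, 32 mA for 3 s via constant-current device; mice without minimal clonic phase seizure counted protected. Groups of four; read at 0.25, 0.5, 1, 2, 4 h; result as protected/tested.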

[30] = tested on: Mus musculus; test: Neurotoxicity in CF1 albino mouse at 100 mg/kg, ip after 0.25 to 2 hrs by rotarod test; type: toxicity, organism-based; settings: in vivo; summary of the method: as §3
[31] = tested on: Mus musculus; test: Neurotoxicity in ip dosed CF1 albino mouse after 0.25 hrs by rotarod test; type: toxicity, organism-based; settings: in vivo
Summary of the method: as §3, with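 “dosing.” for “dosing. TD50 with 95% confidence interval from the quantitative study.”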

Chain of Histamine H3 receptor (Q9Y5N1 whole entry): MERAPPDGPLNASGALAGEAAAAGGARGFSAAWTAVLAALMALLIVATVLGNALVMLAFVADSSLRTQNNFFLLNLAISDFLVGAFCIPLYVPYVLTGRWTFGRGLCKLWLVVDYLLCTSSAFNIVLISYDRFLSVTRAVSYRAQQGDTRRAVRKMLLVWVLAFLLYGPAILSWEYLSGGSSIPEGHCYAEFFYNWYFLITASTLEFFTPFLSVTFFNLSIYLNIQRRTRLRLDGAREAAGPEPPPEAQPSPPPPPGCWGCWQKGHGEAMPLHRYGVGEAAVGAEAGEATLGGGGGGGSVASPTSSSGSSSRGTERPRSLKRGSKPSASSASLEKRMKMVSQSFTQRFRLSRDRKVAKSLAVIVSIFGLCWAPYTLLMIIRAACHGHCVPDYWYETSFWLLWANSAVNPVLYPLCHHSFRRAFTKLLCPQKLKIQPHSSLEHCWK

SMILES	Ki [1]	Activity [2]	Activity [3]	Activity [4]	Activity [5]	Activity [6]	Activity [7]	Activity [8]	Activity [9]	Activity [10]	Activity [11]	Activity [12]	Activity [13]	Activity [14]	Activity [15]	Activity [16]	Activity [18]	Activity [20]	further results
CC1CCN(CCCCCCCOc2ccc(Cl)cc2)CC1.O=C(O)C(=O)O	0.467 µM	inactive	inactive	Active	inactive	Active	Active	inactive	inactive	inactive	inactive	Non-toxic	Non-toxic	Non-toxic	Non-toxic	Non-toxic	Non-toxic	inactive	Activity [17]: Toxic; Activity [19]: Toxic; Activity [21]: Non-toxic
CC1CCCN(CCCCCCOc2ccc(Cl)cc2)C1.O=C(O)C(=O)O (centres undefined)	0.205 µM	inactive	inactive	Active	inactive	Active	Active	inactive	inactive	inactive	inactive	Non-toxic	Non-toxic	Non-toxic	Non-toxic	Non-toxic	Non-toxic	25%	ED50 [22]: 16.8 mg/kg; ED50 [23]: > 50 mg/kg; Ratio TD50/ED50 [24]: 3; Activity [25]: Active; Activity [26]: inactive; Activity [27]: inactive; Activity [28]: Toxic; Activity [29]: inactive; Activity [30]: Toxic; TD50 (median neurotoxic dose) [31]: 50.4 mg/kg
